High-throughput results deposited in PubChem by several laboratories.
In the library only some 1.7% were active in any assay of this set; here they are far more common.
Efflux pump inh: inhibitors of Candida efflux pumps in yeast, primary screen, S. cerevisiae, Nile Red, multiplex; S. cerevisiae Candida pump triplex; inhibition, % at 10 µM; 0.44% of 330,000 active; AID 485275, 2010;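 active = plate passing quality check with inhibition over a set limit, or well fluorescence over plate mean plus 4 SD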;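 note: Nile Red retained in pooled yeast measured as flow cytometry median fluorescence; 0% = buffer negative control and 100% = Enniatin B positive control; higher means more Nile Red kept so more efflux inhibition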
Neddylation inh: inhibitors of cullin neddylation, primary screen, biochemical, TR-FRET, uHTS, NAE and Ubc12; inhibition, % at 25 µM; 0.58% of 360,000 active; NEDD8-conjugating enzyme Ubc12 (Homo sapiens) + NEDD8-activating enzyme E1 regulatory …; in the data active = inhibition above about 36%
Pemphigus Ab inh: inhibitors of pemphigus antibody binding to DSG3, primary screen, biochemical, bead-based, flow cytometry, scFv-GFP | 0.48% of 310,000 active | binding (percent of control), % at 10 µM | DSG3-coupled beads, scFv-anti-DSG3-GFP binding; hits give low values | AID 588358, 2011;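 active = binding more than 3 SD below its plate's average and above zero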;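 note: hits lower antibody fragment binding to DSG3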
Arr AP2 block: inhibitors of beta-arrestin/AP2 binding, primary screen, biochemical, GPCR trafficking, flow cytometry; FITC-arrestin peptide / GST-AP2 beads; AP2 beta2 appendage carries R879A mutation; inhibition, % at 10 µM; 0.31% of 340,000 active; beta-arrestin 1 C-terminal peptide binding to AP2 beta2-adaptin appendage (human);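 active = inhibition above a set limit, near 3 SD of compounds lacking own fluorescence, cut at about 54% in these data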;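 note: plate controls were DMSO wells for no effect and 5 µM unlabelled arrestin peptide for full effect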
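system = GST-tagged AP2 beta2-adaptin appendage (R879A) on 4 µm glutathione beads | reagent = FITC-labelled arrestin peptide probe, 50 nM final | schedule = compound with beads 12 min RT, then probe 1 h RT | signal = HyperCyt-sampled flow cytometry, FL1 channel, ex 488/em 535 nm | read-out = percent response from loss of bead-bound FITC fluorescence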
Cmpd fluor yeast: flagged as fluorescent in efflux inhibitor counter-screen; S. cerevisiae AD/pABC3, compound fluorescence, flow cytometry; fluorescence ratio to DMSO, % at 10 µM; shares compounds with Efflux pump inh; 4% of 1,700 active; AID 588517;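 active = fluorescence ratio to DMSO above its plate's cutoff, the plate mean ratio plus 5 SD, cut at about 210% in these data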;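 note: unstained yeast with no Nile Red so the signal is compound autofluorescence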
CaMdr1 efflux inh: inhibitors of Candida albicans Mdr1 efflux, confirmation, flow cytometry, singleplex, Cherry Pick1 set; shares compounds with Efflux pump inh; S. cerevisiae AD/CaMDR1, Nile Red efflux; inhibition, % at 10 µM; AID 588518, 2011; 1% of 1,700 active; in the data active = inhibition above about 26%;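 note: 0% = DMSO vehicle and 100% = reference inhibitor; higher means more Nile Red retained so more efflux inhibition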
CaCdr2 efflux inh: inhibitors of Candida albicans Cdr2 efflux pump, confirmation, S. cerevisiae AD/CaCDR2, flow cytometry, cherry pick 1, singleplex; Nile Red retention ratio vs DMSO, % at 10 µM; 4% of 1,700 active; Nile Red retention; shares compounds with Efflux pump inh; AID 588520, 2011; in the data active = Nile Red retention ratio vs DMSO above about 190%;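 note: higher ratio means more blocking of Cdr2 efflux of the dye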
CaCdr1 efflux inh: inhibitors of Candida albicans Cdr1 efflux pump, confirmation, S. cerevisiae AD/CaCDR1, flow cytometry, cherry pick 1, singleplex; shares compounds with Efflux pump inh; Nile Red efflux; inhibition, % at 10 µM; 1% of 1,700 active; AID 588522, 2011;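 active = inhibition above the screen-wide mean plus twice its standard deviation, cut at about 32% in these data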
Arr-AP2 CP1: inhibitors of arrestin peptide binding to AP2, confirmation, biochemical, cherry pick 1, flow cytometry beads; shares compounds with Arr AP2 block; inhibition, % at 10 µM; AID 504908, 2011; GST-AP2 beads, FITC arrestin peptide binding; GST-fused beta2-adaptin appendage, R879A mutant; 2% of 1,300 active;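 active = inhibition above a set limit, roughly 3 SD of non-fluorescent compound noise, cut at about 38% in these data; inactive = inhibition at or below that limit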;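 note: loss of bead fluorescence from 50 nM FITC arrestin peptide bound to appendage; 0% = negative control wells and 100% = excess unlabelled arrestin peptide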
GST GSH counter: GST-fluorescein capture on glutathione beads, confirmation, artefact control for arrestin-AP2 inhibitor project, biochemical, cherry pick 1, flow cytometry; shares compounds with Arr AP2 block; 2% of 1,300 active; GST-fluorescein binding to GSH beads, fluorescence, counter-screen; inhibition, % at 10 µM; AID 588338, 2011;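 active = inhibition above 50%, about 3 SD of the inhibition seen with non-fluorescent compounds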;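 note: fluorescein maleimide labelled GST captured on 4 micron glutathione beads; higher means more loss of bead fluorescence from quenching or blocked binding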
Neddyl conf: blockade of NEDD8 conjugation to cullin – biochemical, TR-FRET, single concentration, confirmation; shares compounds with Neddylation inh; TR-FRET cullin neddylation biochemical assay; calls only at 25 µM; 13% of 1,800 active; AID 652217, 2013; in the data active = inhibition above about 40%;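 note: neddylation substrate is the cullin 1 ring ligase complex with SKP2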
Starred values were filed as active, the others as inactive.

How did COCCN1C(=O)/C(=C/c2ccc(N3CCCC3)cc2C)SC1=S do in these assays?
Efflux pump inh: 2.2*; Neddylation inh: -55.9; Pemphigus Ab inh: 300.3; Arr AP2 block: 103.0*; Cmpd fluor yeast: 318.0*; CaMdr1 efflux inh: 0.8; CaCdr2 efflux inh: 128.7; CaCdr1 efflux inh: 0.3; Arr-AP2 CP1: -20.6; GST GSH counter: -1.8

Results for O=C(O)c1ccccc1Nc1cc(Cl)c2nonc2c1[N+](=O)[O-] ?
Efflux pump inh: 0.1; Neddylation inh: -36.7; Pemphigus Ab inh: 113.5; Arr AP2 block: 15.6

What do the screens show for `COc1ccc(NC(=O)C(NC(=O)c2ccc(=O)[nH]c2)c2ccccc2)cc1` (centres undefined)?
Efflux pump inh: 0.1; Neddylation inh: 0.3; Pemphigus Ab inh: 105.6; Arr AP2 block: -0.6

What do the screens show for `Cc1ccc(S(=O)(=O)c2nc(Nc3ccccc3N3CCOCC3)sc2Cl)cc1`?
Efflux pump inh: 7.5*; Neddylation inh: -1.3; Pemphigus Ab inh: 102.0; Arr AP2 block: 21.3; Cmpd fluor yeast: 99.7; CaMdr1 efflux inh: -0.1; CaCdr2 efflux inh: 98.7; CaCdr1 efflux inh: 0.1

How did CN(C)CCCNC(=O)c1ccc(=O)[nH]n1 do in these assays?
Efflux pump inh: 0.2; Neddylation inh: -2.1; Pemphigus Ab inh: 99.7; Arr AP2 block: 10.5

Results for CSc1ccccc1C(=O)Nc1ccc(C)c(C)c1 ?
Efflux pump inh: 1.4*; Neddylation inh: -6.5; Arr AP2 block: 54.4*; Cmpd fluor yeast: 107.9; CaMdr1 efflux inh: -0.3; CaCdr2 efflux inh: 114.4; CaCdr1 efflux inh: 0.3; Arr-AP2 CP1: -9.0; GST GSH counter: -7.7

Results for [N-]=[N+]=NC[C@H](Cc1ccccc1)N1CCN(Cc2ccccc2)CCC1=O ?
Efflux pump inh: -0.1; Neddylation inh: -13.3; Pemphigus Ab inh: 110.8; Arr AP2 block: 18.6

How did COc1ccc(NC(=O)CSc2nc3cccnc3n2C)cc1 do in these assays?
Efflux pump inh: 0.3; Neddylation inh: -6.4; Pemphigus Ab inh: 110.7; Arr AP2 block: 0.0

Results for Cc1cccc(NS(=O)(=O)c2ccc(C3CCCCC3)cc2)n1 ?
Efflux pump inh: 8.2*; Neddylation inh: 38.3*; Pemphigus Ab inh: 96.8; Arr AP2 block: 6.5; Cmpd fluor yeast: 99.0; CaMdr1 efflux inh: -0.1; CaCdr2 efflux inh: 102.9; CaCdr1 efflux inh: 0.0; Neddyl conf: inactive
